Assay results from ChEMBL document CHEMBL5365542, “Difluoromethyl-1,3,4-oxadiazoles Are Selective, Mechanism-Based, and Essentially Irreversible Inhibitors of Histone Deacetylase 6” (J Med Chem, 2023).

Key:
[1] = target: Histone deacetylase 2 (Homo sapiens) (UniProt Q92769); experiment: (§1) Inhibition of C-terminal 6His-tagged human recombinant HDAC2 (1 to 488 residues) expressed in Sf9 insect cells using Z-Lys(Ac)-AMC as fluorogenic substrate at 10 uM preincubated for 60 mins followed by substrate addition and measured after 90 mins by microplate reader analysis relative to control; conditions: time 150.0 min
Method in brief: (§2)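 Human recombinant enzyme was preincubated with 3-fold inhibitor dilutions for 60 min at 25 °C in Tris-HCl pH 8.0 buffer with BSA. ZMAL (75 μM solution) was then added, and the mix was incubated 90 min at 37 °C (max 1% DMSO). Trypsin was added for 30 min at 37 °C, and fluorescence was read at ex 355/em 460. Tested at least twice in duplicate.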

[2] = target: Histone deacetylase 1 (Homo sapiens) (UniProt Q13547); experiment: as §1, with “6His/FLAG tagged” for “6His-tagged”, “HDAC1” for “HDAC2”, “482” for “488”, “residues) […]” for “residues)”; conditions: time 150.0 min; method in brief: as §2
[3] = target: T1, Protein deacetylase HDAC6 (Homo sapiens) (UniProt Q9UBN7); experiment: (§3) Inhibition of N-terminal GST tagged human recombinant HDAC6 (1 to 1215 residues) expressed in Sf9 insect cells using Z-Lys(Ac)-AMC as fluorogenic substrate at 10 uM preincubated for 60 mins followed by substrate addition and measured after 90 mins by microplate reader analysis relative to control; conditions: time 150.0 min; method in brief: as §2
T1 sequence (whole entry): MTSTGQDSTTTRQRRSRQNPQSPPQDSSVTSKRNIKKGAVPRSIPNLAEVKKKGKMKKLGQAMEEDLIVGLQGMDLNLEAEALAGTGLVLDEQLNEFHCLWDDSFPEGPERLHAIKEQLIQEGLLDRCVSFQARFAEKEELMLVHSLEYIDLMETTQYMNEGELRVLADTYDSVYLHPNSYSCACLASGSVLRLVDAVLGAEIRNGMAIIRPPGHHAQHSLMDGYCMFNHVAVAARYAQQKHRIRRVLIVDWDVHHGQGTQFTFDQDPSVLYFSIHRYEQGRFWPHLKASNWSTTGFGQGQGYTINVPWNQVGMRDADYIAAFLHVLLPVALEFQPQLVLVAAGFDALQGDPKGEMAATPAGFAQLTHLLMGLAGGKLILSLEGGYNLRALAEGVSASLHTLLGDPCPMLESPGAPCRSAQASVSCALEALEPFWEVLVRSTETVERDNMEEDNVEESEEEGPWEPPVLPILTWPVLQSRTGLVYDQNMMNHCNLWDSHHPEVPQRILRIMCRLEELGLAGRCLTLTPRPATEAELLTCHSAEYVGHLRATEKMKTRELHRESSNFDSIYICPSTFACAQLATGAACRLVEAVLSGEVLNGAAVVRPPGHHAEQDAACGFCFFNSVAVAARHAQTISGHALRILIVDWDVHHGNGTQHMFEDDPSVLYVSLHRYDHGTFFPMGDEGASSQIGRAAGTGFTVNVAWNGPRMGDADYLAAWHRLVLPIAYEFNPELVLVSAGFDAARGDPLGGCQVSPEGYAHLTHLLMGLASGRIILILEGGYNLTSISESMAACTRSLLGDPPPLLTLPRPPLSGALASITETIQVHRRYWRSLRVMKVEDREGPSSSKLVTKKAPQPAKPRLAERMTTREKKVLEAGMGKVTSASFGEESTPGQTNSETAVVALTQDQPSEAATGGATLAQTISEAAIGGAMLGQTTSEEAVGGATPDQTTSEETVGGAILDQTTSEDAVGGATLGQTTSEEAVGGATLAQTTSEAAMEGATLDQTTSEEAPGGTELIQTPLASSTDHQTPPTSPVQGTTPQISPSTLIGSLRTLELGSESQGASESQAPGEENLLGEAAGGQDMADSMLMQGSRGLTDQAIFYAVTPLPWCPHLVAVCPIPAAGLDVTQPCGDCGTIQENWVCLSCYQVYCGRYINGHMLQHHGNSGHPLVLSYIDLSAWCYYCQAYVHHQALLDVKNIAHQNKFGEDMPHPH

[4] = target: Histone deacetylase 3/Nuclear receptor corepressor 2 (HDAC3/NCoR2) (Homo sapiens) (UniProt O15379+Q9Y618); experiment: as §3, with “C-terminal His-tagged human HDAC3 (1 to 428 residues)/N-terminal” for “N-terminal”, “NcoR2 (395” for “recombinant HDAC6 (1”, “489” for “1215”; conditions: time 150.0 min; method in brief: as §2
[5] = target: Histone deacetylase 4 (Homo sapiens) (UniProt P56524); experiment: as §3, with “GST-tagged/C-terminal His-tagged” for “GST tagged”, “HDAC4 (627” for “recombinant HDAC6 (1”, “1084” for “1215”, “Boc-Lys(Tfa)-AMC” for “Z-Lys(Ac)-AMC”; conditions: time 150.0 min
Method in brief: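 Recombinant human HDAC4 was preincubated with inhibitor for 60 min at 25 °C in Tris-HCl pH 8.0/BSA buffer. Boc-Lys(Tfa)-AMC (42.86 μM solution) was then added for 90 min at 37 °C, followed by trypsin for 30 min at 37 °C. Fluorescence was read at ex 355/em 460. Tested at least twice in duplicate.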

[6] = target: T2, Protein deacetylase HDAC6 (Homo sapiens, UniProt Q9UBN7); experiment: Inhibition of N-terminal GST tagged human recombinant HDAC6 (1 to 1215 residues) expressed in Sf9 insect cells using Z-Lys(Ac)-AMC as fluorogenic substrate preincubated for 60 mins followed by substrate addition and measured after 90 mins by microplate reader analysis
T2 sequence (Q9UBN7 whole entry): T1 sequence (whole entry)

Sequence of Histone deacetylase 4 (Homo sapiens) (P56524 whole entry): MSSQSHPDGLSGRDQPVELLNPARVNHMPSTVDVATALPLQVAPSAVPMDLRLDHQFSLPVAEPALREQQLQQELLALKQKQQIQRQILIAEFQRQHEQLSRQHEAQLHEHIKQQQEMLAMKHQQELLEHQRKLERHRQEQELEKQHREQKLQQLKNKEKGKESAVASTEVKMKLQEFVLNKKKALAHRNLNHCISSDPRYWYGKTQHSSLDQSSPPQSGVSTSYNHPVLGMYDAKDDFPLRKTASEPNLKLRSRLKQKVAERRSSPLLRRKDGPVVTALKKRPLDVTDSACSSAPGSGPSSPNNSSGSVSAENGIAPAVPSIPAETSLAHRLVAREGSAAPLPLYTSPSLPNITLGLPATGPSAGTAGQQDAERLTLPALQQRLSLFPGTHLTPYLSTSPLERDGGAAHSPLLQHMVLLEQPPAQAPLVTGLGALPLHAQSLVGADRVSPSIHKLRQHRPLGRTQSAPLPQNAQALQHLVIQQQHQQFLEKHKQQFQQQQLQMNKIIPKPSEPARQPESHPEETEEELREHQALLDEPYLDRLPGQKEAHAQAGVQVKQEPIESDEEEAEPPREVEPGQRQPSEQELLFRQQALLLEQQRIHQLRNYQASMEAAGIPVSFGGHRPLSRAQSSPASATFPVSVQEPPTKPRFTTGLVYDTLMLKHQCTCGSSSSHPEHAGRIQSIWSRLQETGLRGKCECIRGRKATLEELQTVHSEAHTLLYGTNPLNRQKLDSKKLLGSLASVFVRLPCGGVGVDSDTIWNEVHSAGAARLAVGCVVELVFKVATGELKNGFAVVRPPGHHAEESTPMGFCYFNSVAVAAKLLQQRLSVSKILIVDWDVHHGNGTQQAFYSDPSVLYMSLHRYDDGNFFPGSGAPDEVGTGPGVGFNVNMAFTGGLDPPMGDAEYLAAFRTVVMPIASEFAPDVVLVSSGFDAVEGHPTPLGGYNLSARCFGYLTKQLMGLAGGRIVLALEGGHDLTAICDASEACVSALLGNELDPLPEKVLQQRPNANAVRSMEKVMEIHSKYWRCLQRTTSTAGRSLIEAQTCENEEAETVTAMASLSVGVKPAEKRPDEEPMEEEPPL
Sequence of Histone deacetylase 2 (Homo sapiens) (Q92769 whole entry, the tested form may be a part): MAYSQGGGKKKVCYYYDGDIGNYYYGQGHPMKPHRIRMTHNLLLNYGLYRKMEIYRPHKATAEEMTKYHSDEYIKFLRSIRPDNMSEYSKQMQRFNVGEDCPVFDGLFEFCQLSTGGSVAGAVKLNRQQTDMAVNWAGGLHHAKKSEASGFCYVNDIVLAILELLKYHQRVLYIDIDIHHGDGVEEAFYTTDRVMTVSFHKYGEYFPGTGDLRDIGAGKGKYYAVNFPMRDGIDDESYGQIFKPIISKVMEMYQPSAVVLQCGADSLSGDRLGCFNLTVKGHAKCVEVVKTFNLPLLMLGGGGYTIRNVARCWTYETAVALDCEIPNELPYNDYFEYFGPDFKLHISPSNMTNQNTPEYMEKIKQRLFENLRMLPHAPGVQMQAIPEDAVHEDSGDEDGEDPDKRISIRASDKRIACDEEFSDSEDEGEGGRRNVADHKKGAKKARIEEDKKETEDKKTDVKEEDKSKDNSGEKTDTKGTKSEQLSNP
Sequence of Histone deacetylase 1 (Homo sapiens) (Q13547 whole entry, the tested form may be a part): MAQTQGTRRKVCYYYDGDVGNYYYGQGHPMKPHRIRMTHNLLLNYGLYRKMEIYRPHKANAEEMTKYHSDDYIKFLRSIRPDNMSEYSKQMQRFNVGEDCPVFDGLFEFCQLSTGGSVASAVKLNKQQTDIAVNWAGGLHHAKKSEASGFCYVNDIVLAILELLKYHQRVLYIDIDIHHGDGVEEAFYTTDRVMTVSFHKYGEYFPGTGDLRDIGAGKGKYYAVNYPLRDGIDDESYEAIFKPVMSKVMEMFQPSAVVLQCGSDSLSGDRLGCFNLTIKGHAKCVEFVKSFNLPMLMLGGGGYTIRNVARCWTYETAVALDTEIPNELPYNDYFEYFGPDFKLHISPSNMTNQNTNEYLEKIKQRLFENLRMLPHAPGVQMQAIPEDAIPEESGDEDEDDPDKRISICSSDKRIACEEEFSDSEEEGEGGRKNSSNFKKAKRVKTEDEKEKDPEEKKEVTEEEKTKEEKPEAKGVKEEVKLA

| inhibition [1] [%] | inhibition [2] [%] | inhibition [3] [%] | inhibition [4] [%] | inhibition [5] [%] | IC50 [6] [nM] | Compound |
| --- | --- | --- | --- | --- | --- | --- |
| < 15 | < 15 | 76 | < 15 | < 15 | – | CCCCN(Cc1ccc(-c2nnc(C(F)F)o2)cc1)C(=O)Nc1ccccc1 |
| – | – | 54 | – | – | – | FCc1nnc(-c2cnc(NCc3ccccc3)nc2)o1 |
| < 15 | < 15 | – | < 15 | < 15 | 337 | COc1ccc(CNc2ncc(-c3nnc(C(F)F)o3)cn2)cc1 |
| < 15 | < 15 | 27 | < 15 | < 15 | – | CN(C)c1ccc(C(=O)N(CC(=O)NCc2ccccc2)Cc2ccc(-c3nnc(C(F)F)o3)cc2)cc1 |
| – | – | 30 | – | – | – | NNC(=O)c1cnc(NCc2ccccc2)nc1 |
| < 15 | < 15 | < 15 | < 15 | < 15 | – | FC(F)c1nnc(-c2ccccc2)o1 |
| < 15 | < 15 | 39 | < 15 | < 15 | – | Cc1ccc(-c2nnc(C(F)F)o2)cn1 |
| – | – | < 15 | – | – | – | O=C(NNC(=O)C(F)F)c1cnc(NCc2ccccc2)nc1 |
| < 15 | < 15 | 75 | < 15 | < 15 | – | CCCCN(Cc1ccc(-c2nnc(C(F)F)o2)cc1)C(=O)c1ccccc1 |
| < 15 | < 15 | 56 | < 15 | < 15 | – | FC(F)c1nnc(-c2cncnc2)o1 |
| – | – | < 15 | – | – | – | Cc1nnc(-c2cnc(NCc3ccccc3)nc2)o1 |
